Values after ≈ are worked out from the molar mass of the structure shown. Active and inactive are the calls of the source. The rule behind the calls is not given here. Where a SMILES comes first, the peptide text is derived from it.
Legend:
[1] = system: Pseudomonas aeruginosa; assay: Antibacterial activity against multidrug-resistant Pseudomonas aeruginosa clinical isolate by broth microdilution method; assay type: functional
Outline: (§1)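 Adapted CLSI broth microdilution in Mueller-Hinton broth; mid-log bacteria at 2 × 10^6 CFU/ml mixed 1:1 with peptide dilutions (2-fold series from 20% ethanol stocks, 1–64 μM). Growth read by absorbance at 595 nm after 18–20 h at 37°C; MIC = lowest concentration giving 100% growth inhibition.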

[2] = system: Pseudomonas aeruginosa; assay: Bactericidal activity against multidrug-resistant Pseudomonas aeruginosa clinical isolate assessed as concentration required for >= 3 log10 CFU/ml reduction in viable bacteria in Mueller-Hinton broth after 90 mins; assay type: functional; details: 1.5 h
Outline: (§2)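 Exponential-phase bacteria resuspended at 1 × 10^7 CFU/ml in MHB or PBS; 10 μl incubated with 2-fold peptide dilutions (2–64 μM) in 100 μl, 37°C, 90 min, then plated on LB agar and counted after overnight growth. Value = concentration giving ≥3 log10 CFU/ml reduction. Solvent control 0.6% ethanol.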

[3] = system: Pseudomonas aeruginosa; assay: Bactericidal activity against multidrug-resistant Pseudomonas aeruginosa clinical isolate assessed as concentration required for >= 3 log10 CFU/ml reduction in viable bacteria in phosphate-buffer saline containing 150 mM sodium salt after 90 mins; assay type: functional; details: 1.5 h; outline: as §2
[4] = system: Pseudomonas aeruginosa; assay: Antibacterial activity against multidrug-resistant Pseudomonas aeruginosa clinical isolate infected in Caenorhabditis elegans assessed as worm survival at 0.01 nM after 48 hrs; assay type: functional, organism-based
[5] = system: Caenorhabditis elegans; assay: Toxicity in multidrug-resistant Pseudomonas aeruginosa clinical isolate infected Caenorhabditis elegans induction of worm mortality at >0.01 nM after 48 hrs; assay type: organism-based; details: in vivo
[6] = system: Pseudomonas aeruginosa; assay: Antibacterial activity against multidrug-resistant Pseudomonas aeruginosa clinical isolate assessed as reduction in viable bacterial count at MIC after 5 mins by time-kill analysis; assay type: functional
Outline: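 Bacteria grown in MHB at 37°C, diluted into PBS (about 1 × 10^5 CFU in 100 μl), incubated at 37°C with peptide at its MIC; 10 μl samples taken at intervals, diluted in MHB, plated on LB agar, CFU counted after overnight growth. Controls untreated or 0.6% ethanol solvent; three independent experiments, mean ± SD.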

[7] = Toxicity in human RBC assessed as hemolytic activity upto 64 uM; assay type: cell-based; details: erythrocyte
Outline: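 Fresh erythrocytes from healthy human donors, washed three times in 0.9% NaCl, used as a 5% (vol/vol) final suspension. Peptides were dissolved in 20% ethanol and tested at 2 to 64 μM, with agitation at 37°C for 40 min. Hemoglobin release was read as supernatant absorbance at 540 nm. The blank was solvent at 0.6% final; hypotonic lysis gave 100%.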

[8] = system: Pseudomonas aeruginosa; assay: Antibacterial activity against multidrug-resistant Pseudomonas aeruginosa clinical isolate infected in Caenorhabditis elegans assessed as increase in worm survival at 0.3 nM after 40 hrs relative untreated control; assay type: functional
Outline: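 N2 young adults infected 6 h at 25°C on modified NGM lawns of clinical isolate, washed in M9, 15 worms/well in 50 μl S medium with E. coli OP50 plus peptide (0.3 or 0.01 nM depending on peptide); 40 h at 25°C. Dead = no movement or muscle tone; at least three experiments, mean ± SD.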

[9] = system: Pseudomonas aeruginosa; assay: Antibacterial activity against multidrug-resistant Pseudomonas aeruginosa clinical isolate infected in Caenorhabditis elegans assessed as reduction in viable bacterial count in intestinal lumen after 24 hrs by agar plate assay relative to untreated worm; assay type: functional
Outline: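 Worms infected 6 h, then on OP50 NGM plates with 0.5 nM peptide added. Before and after 1 day, 10 worms per replicate washed three times in M9 with 20 μg/ml gentamicin, lysed in M9–1% Triton X-100, and plated on LB with 100 μg/ml ampicillin; CFU counted after overnight growth at 37°C. At least three experiments.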

[10] = system: Pseudomonas aeruginosa; assay: Antibacterial activity against multidrug-resistant Pseudomonas aeruginosa clinical isolate infected in Caenorhabditis elegans assessed as increase in worm survival within 6 days agar plate assay relative to untreated worm; assay type: functional
Outline: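 Worms infected 6 h, washed in M9, 15 per 3.5-cm NGM plate with E. coli OP50, moved daily to fresh plates freshly spread with 200 μl of 0.5 nM peptide. Death scored as absence of touch-provoked movement over 6 days versus untreated infected worms; at least three experiments.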

[11] = system: Pseudomonas aeruginosa; assay: Antibacterial activity against Pseudomonas aeruginosa ATCC 15692 by broth microdilution method; assay type: functional; outline: as §1
[12] = system: Pseudomonas aeruginosa; assay: Antibacterial activity against Pseudomonas aeruginosa ATCC 15692 expressing GFP infected in Caenorhabditis elegans assessed as reduction in viable bacterial count in intestinal lumen after 90 mins by fluorescence microscopy; assay type: functional, organism-based
Outline: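 Nematodes infected 16 h with GFP-expressing ATCC 15692 (plasmid pSMC21, ampicillin-selected), moved to OP50 NGM plates with or without 0.5 nM peptide; after 90 min, gut fluorescence viewed by epifluorescence stereomicroscopy (GFP2 filter, ×60).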

[13] = system: Pseudomonas aeruginosa; assay: Induction of membrane permeation on multidrug-resistant Pseudomonas aeruginosa clinical isolate infected in Caenorhabditis elegans assessed as increase in membrane permeability assessed as increase in membrane permeability by Sytox green dye influx assay; assay type: functional, organism-based
Outline: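 N2 adults infected 16 h, washed in M9, held about 24 h at 25°C on K medium agar to expand gut bacteria (about 1,000 CFU/worm). 200 worms per well in 300 μl K medium with 1 μM Sytox Green, 5 min in the dark; 10 nM peptide added, fluorescence (485/535 nm) read at 25°C until plateau (about 40 min). Controls: 0.3% ethanol-treated infected worms and uninfected worms; two experiments.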

[14] = system: Escherichia coli; assay: Induction of membrane permeation on GFP expressing Escherichia coli OP50 infected in Caenorhabditis elegans assessed as increase in membrane permeability assessed as increase in membrane permeability after 16 hrs post dose by Sytox green dye influx assay; assay type: functional, organism-based
[15] = Toxicity in human RBC assessed as hemolytic activity at 32 uM; assay type: cell-based, Erythrocyte; details: red blood cells, read-out: Activity
[16] = Toxicity in human RBC assessed as hemolytic activity <32 to 64 uM; assay type: cell-based; details: erythrocyte
[17] = Toxicity in human RBC assessed as hemolytic activity at 64 uM; assay type: cell-based, Erythrocyte; details: red blood cells, read-out: Activity

Row | Compound | MIC [1] [µM] | MIC [2] [µM] | MIC [3] [µM] | Activity [4] | Activity [5] | CFU/ml [6] | Activity [7] | fold change (FC) [8] | fold change (FC) [9] | fold change (FC) [10] | MIC [11] [µM] | Activity [12] | Activity [13] | Activity [14] | hemolysis at 32 µM [15] [%] | Activity [9] | Activity [16] | hemolysis at 64 µM [17] [%]
1 | CC[C@H](C)[C@H](NC(=O)[C@H](CCCNC(=N)N)NC(=O)CNC(=O)[C@H](CC(C)C)NC(=O)[C@H](Cc1ccccc1)NC(=O)[C@H](CCCCN)NC(=O)[C@H](CO)NC(=O)[C@H](Cc1ccccc1)NC(=O)[C@H](Cc1c[nH]c2ccccc12)NC(=O)[C@H](CCC(N)=O)NC(=O)[C@@H](NC(=O)[C@@H](N)Cc1ccccc1)C(C)C)C(=O)N[C@@H](CC(C)C)C(N)=O [TEMPORIN L] (H-FVQWFSKFLGRIL-NH2) | 64 (≈ 105 µg/mL) | > 64 | 16 | inactive | Toxic |  |  |  |  |  |  |  |  |  |  |  |  | 
2 | CC[C@H](C)[C@H](NC(=O)CN)C(=O)N[C@@H](Cc1ccccc1)C(=O)N[C@@H](CO)C(=O)N[C@@H](CCCCN)C(=O)N[C@@H](CC(C)C)C(=O)N[C@@H](C)C(=O)NCC(=O)N[C@@H](CCCCN)C(=O)N[C@@H](CCCCN)C(=O)N[C@H](C(=O)N[C@@H](CCCCN)C(=O)N[C@@H](CC(N)=O)C(=O)N[C@@H](CC(C)C)C(=O)N[C@@H](CC(C)C)C(=O)N[C@H](C(=O)N[C@@H](CO)C(=O)NCC(=O)N[C@@H](CC(C)C)C(=O)N[C@@H](CCCCN)C(=O)NCC(N)=O)[C@@H](C)CC)[C@@H](C)CC (H-GIFSKLAGKKIKNLLISGLKG-NH2) | 4 (≈ 8.74 µg/mL) | 16 (≈ 35 µg/mL) | 4 | inactive |  | 998000 | Non-toxic |  |  |  |  |  |  |  |  |  |  | 
3 | CC[C@H](C)[C@H](NC(=O)CN)C(=O)N[C@@H](Cc1ccccc1)C(=O)N[C@@H](CO)C(=O)N[C@@H](CCCCN)C(=O)N[C@@H](CC(C)C)C(=O)N[C@@H](C)C(=O)NCC(=O)N[C@@H](CCCCN)C(=O)N[C@@H](CCCCN)C(=O)N[C@@H](CC(C)C)C(=O)N[C@@H](CCCCN)C(=O)N[C@@H](CC(N)=O)C(=O)N[C@@H](CC(C)C)C(=O)N[C@@H](CC(C)C)C(=O)N[C@H](C(=O)N[C@@H](CO)C(=O)NCC(N)=O)[C@@H](C)CC (H-GIFSKLAGKKLKNLLISG-NH2) | 8 (≈ 15.1 µg/mL) | 64 (≈ 121 µg/mL) | 16 | inactive |  | 950000 | Non-toxic | 4 | 5 | 2 | 8 (≈ 15.1 µg/mL) | Active | Active | inactive |  |  |  | 
4 | CC[C@H](C)[C@H](NC(=O)[C@@H]1CCCN1C(=O)[C@H](CC(C)C)NC(=O)[C@@H](N)CC(C)C)C(=O)N[C@H](C(=O)NCC(=O)N[C@@H](CC(N)=O)C(=O)N[C@@H](CC(C)C)C(=O)N[C@@H](CC(C)C)C(=O)N[C@@H](CCCCN)C(=O)N[C@@H](CO)C(=O)N[C@@H](CC(C)C)C(=O)N[C@@H](CC(C)C)C(N)=O)C(C)C (H-LLPIVGNLLKSLL-NH2) | > 64 | > 64 | > 64 | inactive |  |  |  | 4 |  |  | > 64 | Active |  |  | 5 | Active | Non-toxic | 
5 | CC[C@H](C)[C@H](NC(=O)CNC(=O)[C@H](CO)NC(=O)[C@H](CC(C)C)NC(=O)[C@@H](NC(=O)[C@H](CCCCN)NC(=O)CNC(=O)[C@@H](NC(=O)[C@H](CC(C)C)NC(=O)[C@@H]1CCCN1C(=O)[C@H](CC(C)C)NC(=O)[C@@H](N)Cc1ccccc1)[C@@H](C)CC)C(C)C)C(=O)N[C@@H](CC(C)C)C(N)=O (H-FLPLIGKVLSGIL-NH2) | > 64 | > 64 | > 64 | inactive |  |  |  |  |  |  |  |  |  |  |  |  | Non-toxic | 12
